According to PubChem BioAssay AID588627 (Johns Hopkins Ion Channel Center, 2011):
Hit rate of the full screen: of about 310,000 compounds, about 1,400 (0.45%) were called active.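 How the source made its calls: active means calcium response B-score plate-corrected fluorescence ratio at least 3 library SD, with starting fluorescence B-score inside 5 SD; inactive means the rest.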 The sample as a whole holds a higher share of actives than the screen did.

Molecular target: Mas-related G-protein coupled receptor member X1 (Homo sapiens) (UniProt Q96LB2)
Sequence (Q96LB2 whole entry, looked up): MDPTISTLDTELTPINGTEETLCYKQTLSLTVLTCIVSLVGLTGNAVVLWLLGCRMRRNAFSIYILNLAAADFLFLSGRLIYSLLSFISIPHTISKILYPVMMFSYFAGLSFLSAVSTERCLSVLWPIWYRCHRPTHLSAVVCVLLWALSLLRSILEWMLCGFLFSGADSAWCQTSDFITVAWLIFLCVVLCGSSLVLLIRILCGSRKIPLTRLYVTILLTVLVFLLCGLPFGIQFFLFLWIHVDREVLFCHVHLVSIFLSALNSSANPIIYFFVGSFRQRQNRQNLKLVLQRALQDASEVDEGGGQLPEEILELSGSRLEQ
Experiment: MrgX1 activation via calcium signaling – HEK293 cells, Fluo-4 calcium flux, primary screen (AID 588627);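 on B-score: B-score of the peak-minus-trough calcium fluorescence change over baseline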
Conditions: Fluo-4 calcium fluorescence, agonist mode, at 10 µM; stronger effect = higher value
Procedure, shortened: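 Material: HEK293 cells stably expressing human MrgX1 receptor | Quantity: 15,000 cells per well | Times: Cells plated overnight, dye loaded 0.5 h 37 °C, 0.5 h room temperature | Measured by: Kinetic Fluo-4 NW fluorescence of intracellular calcium | Control set: Positive and negative controls per plate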

SMILES | B-score
CC1=C(C(=O)Nc2ccccc2)S(=O)(=O)CCO1 | inactive
O=C1NC(=O)N(Cc2ccco2)C(=O)/C1=C\c1ccc(-c2ccc(F)cc2)o1 | 28.4 (active)
Cc1cc(/C=C2/C(=O)NC(=O)N(Cc3ccco3)C2=O)c(C)n1-c1ccc(C(=O)O)cc1 | inactive
CCCCC(=O)N/N=C/c1c(O)n(CCC2=CCCCC2)c(=O)[nH]c1=O | inactive
CCCCC(=O)N/N=C/c1c(O)n(CC)c(=S)n(CC)c1=O | 66 (active)
O=C1NC(=O)N(Cc2ccco2)C(=O)/C1=C\c1cccn1CCOc1ccccc1 | inactive
COc1ccc2c(c1)[C@]13CCCCC1C(C2)N(C)CC3 (stereo not given in full) | inactive
Cc1ccc2c(c1)=C/C(=C\c1c(O)[nH]c(=O)[nH]c1=O)C(=O)N=2 | inactive
CCN(N=Nc1nonc1OC)c1nonc1OC | inactive
CCCCC(=O)N/N=C/c1c(O)n(-c2ccccc2)c(=O)[nH]c1=O | inactive
